The values that follow come from ChEMBL document CHEMBL4513216, “Probing the Open Global Health Chemical Diversity Library for Multistage-Active Starting Points for Next-Generation Antimalarials” (ACS Infect Dis, 2020).

Each structure is given as a SMILES string.

The nature of this series: Toxicity liver stage against HepG2, at 10uM. The class given is cell-based. Set-up: test concentration 10 uM, cell line HepG2-A16-CD81EGFP. Conditions: human, HepG2-A16-CD81EGFP cells; read-out: INHIBITION
In outline:
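Uninfected HepG2-A16-CD81EGFP cells, 3 × 10^3 per well, 1536-well, plated on prespotted compound at 10 μM final, parasite-free screening media added to match infected plates; puromycin 10 μM positive, DMSO 0.5% negative; run in parallel with 48 h PbLuc assay at 37 °C, 5% CO2; viability by CellTiter-Glo luminescence, normalized to controls.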
As to `CN(Cc1cccc(C#N)c1)Cc1nc2c(cnn2C)c(=O)[nH]1`, the cytotoxicity at 10 µM is -8.7%.
Under `O=C(NCC1CCCO1)c1nc2c(s1)CCCN2c1ncccn1` (stereo unspecified) stands -5.17%; under `Cc1noc(C2CCCN(C(=O)c3cc(Cl)c(Cl)n3C)C2)n1` (stereo unspecified), 13.6%; under `CCC(=O)c1ccc(OCC(=O)NC(C)Cc2cc(C)n[nH]2)cc1` (stereo unspecified), -39.7%.
Under `CC(C)(C)c1ncc2c(n1)CN(C(=O)c1ccc(-n3cnnn3)cc1)C2` stands -1.98%.
For the compound `Cc1n[nH]c(C2CN(Cc3nnc(C4CC4)n3C)CCO2)n1` (stereo unspecified), the cytotoxicity at 10 µM was -16%.
Take `Cc1cccc(Nc2nccnc2C2CCCN(CC(=O)N(C)C)C2)n1` (stereo unspecified): the cytotoxicity at 10 µM is -3.03%.
Under `CCCS(=O)(=O)N1CCN(c2ccnc(N3CCCCC3)n2)CC1` stands 0.805%.
Take `c1ccc(-c2nc(CN3CCCC3Cn3cncn3)no2)cc1` (stereo unspecified): the cytotoxicity at 10 µM was -7.22%.
Turning to `CCn1cc(CN(C)S(=O)(=O)c2cnn(C)c2)cn1`, the cytotoxicity at 10 µM stood at 8.16%.
In the case of `CSc1ccc(OC(C)C(=O)Nc2cc[nH]n2)cc1` (stereo unspecified), the cytotoxicity at 10 µM came to 7.71%.
Regarding `COc1ccccc1-c1ncc(CN2CCC3(CCNCC3)CC2)cn1`, the cytotoxicity at 10 µM was -1.49%.
Consider `CC(C)(CNCc1ccc(OCc2cscn2)cc1)C(N)=O`, for which the cytotoxicity at 10 µM is -137%.
Take `CC(C)c1nccn1C1CCCN(C(=O)C2=NN(C)C(=O)CC2)C1` (stereo unspecified): the cytotoxicity at 10 µM is -24.6%.
Under `Cn1nccc1-c1ccc2nc(C3CCN(CCO)CC3)nn2c1` stands -14.1%; under `Cc1nc(C)n(Cc2cccc(NC(=O)NC(C)(CO)C3CC3)c2)n1` (stereo unspecified), 14.3%; under `CC(C)CN1C(=O)CO[C@@H]2CN(C(=O)N(C)C)C[C@H]21`, 0.657%.
On to `O=C(C1CC1)N1CCC(O)(CN2CCN(c3ccccc3)CC2)C1` (stereo unspecified), for which the cytotoxicity at 10 µM was -3.3%.
Take `O=C(c1cc(=O)n(-c2ccccc2)[nH]1)N1CCCC(c2ccn[nH]2)C1` (stereo unspecified): the cytotoxicity at 10 µM is -2.21%.
Turning to `O=C(OCCF)c1cccc(C(=O)N2CCCC2)n1`, the cytotoxicity at 10 µM worked out at 0.684%.
For `O=C(NC1CC1)N1CCC2(CC1)C(=O)NCCN2Cc1ccccc1`, the cytotoxicity at 10 µM was -0.685%.
Take `O=C(c1cnccn1)N1CCC(CN2CCOCC2)CC1`: the cytotoxicity at 10 µM stood at 4.55%.
Take `COc1ccc(CC(=O)NCCNS(=O)(=O)c2ccc(C)cc2)cc1`: the cytotoxicity at 10 µM was -143%.
For `OC(CN(Cc1ccccc1)Cc1ccncc1)c1cccs1` (stereo unspecified), the cytotoxicity at 10 µM was -3.65%.
On to `CCn1c(=O)n(CCC(=O)N(C)Cc2ccc(C)o2)c2ccccc21`, for which the cytotoxicity at 10 µM was -2.42%.
Under `Cn1nccc1C(=O)N1CCOC(Cc2ccc(F)cc2)C1` (stereo unspecified) stands 5.08%; under `N#Cc1ccc(OCCN2CCn3c(nnc3C3CC3)C2)cc1`, -3.75%; under `COc1ccc(C2(c3nc(-c4cnn(C)c4)no3)CCOCC2)cc1`, 11.4%.
`CN(Cc1cccnc1)Cc1cn2c(n1)CN(C1CCOC1)CC2` (stereo unspecified): the cytotoxicity at 10 µM stood at 6.2%.
As for `N[C@@H](Cc1c[nH]cn1)C(=O)N1CCC(Oc2ccc(F)cc2)CC1`, the cytotoxicity at 10 µM stood at 0.828%.
Turning to `COCCN1CC(C(=O)NCc2ccc(C)s2)CC1=O` (stereo unspecified), the cytotoxicity at 10 µM was 5.27%.
Take `Cc1cnc(N2C(=O)CSC2c2cccs2)s1` (stereo unspecified): the cytotoxicity at 10 µM came out at 0.847%.
Regarding `Cc1cc(C[S+]([O-])CC(=O)NCc2cccs2)no1` (stereo unspecified), the cytotoxicity at 10 µM is -12.3%.
For `O=C(N1CCC2(CC1)[C@H](O)C[C@@H]2O)C1(c2ccccc2F)CC1` the value was 6.1%.
Consider `CN(C)c1nc(O)cc(C2CCN(C(=O)Cc3ccccn3)C2)n1` (stereo unspecified), for which the cytotoxicity at 10 µM was -0.399%.
In the case of `CC(c1ccccn1)N(C)Cc1ccc(-n2ccnc2)cc1` (stereo unspecified), the cytotoxicity at 10 µM was -0.452%.
Under `CC1CCC(C(=O)N2CCC(n3cc(C4(O)CCCC4)nn3)CC2)CC1` (stereo unspecified) stands 9.08%.
Consider `CC(C)N1c2sc(-c3ccsc3)nc2CC1C(=O)NC1CC1` (stereo unspecified), for which the cytotoxicity at 10 µM was found to be 8.67%.
Under `CN(C)CCOc1cccc(CN2CCCC3(C2)CN(C)C(=O)O3)c1` (stereo unspecified) stands -5.82%.
As for `CC1(c2[nH]ncc2C(N)=O)CCN(c2ncccn2)CC1`, the cytotoxicity at 10 µM turned out to be 0.462%.
Take `Cc1nn2cccnc2c1C(=O)N1CCCC(n2ccnc2)C1` (stereo unspecified): the cytotoxicity at 10 µM is -4.62%.
As to `CC1=Nc2c(c(O)nn2C(C)C)C(c2cnn(C)c2)S1` (stereo unspecified), the cytotoxicity at 10 µM came out at 10.8%.
Turning to `COc1ccncc1NC(=O)C1(c2ccc(F)cc2)CCC1`, the cytotoxicity at 10 µM amounted to 1.52%.
On to `Cc1cc(C(F)(F)F)nn1C(C)C(=O)Nc1ccncc1` (stereo unspecified), for which the cytotoxicity at 10 µM amounted to 3.1%.
Under `Cc1noc2ncc(S(=O)(=O)Nc3cc(C(C)(C)C)n[nH]3)cc12` stands 3.26%; under `CNS(=O)(=O)c1ccc(CNC(=O)NCC2CCOC2)cc1` (stereo unspecified), -2.65%.
Turning to `CNC(=O)C(NC(=O)c1ccn(C)c(=O)c1)c1ccccc1` (stereo unspecified), the cytotoxicity at 10 µM is 4.73%.
As to `COc1cc(CNC(C)Cn2ccnc2)cc2c1OCO2` (stereo unspecified), the cytotoxicity at 10 µM came out at 2.67%.
In the case of `COCCN(C)C[C@@H]1CN(C(=O)c2ccc(C)c(Cl)c2)C[C@@H]1CO`, the cytotoxicity at 10 µM is -0.678%.
As for `CCN(Cc1noc(CC(C)C)n1)Cc1ccccc1OCC(=O)O`, the cytotoxicity at 10 µM was -49%.
Regarding `COc1cc(CN(CCCN(C)C)Cc2ccccn2)cc2c1OCO2`, the cytotoxicity at 10 µM came out at 1.44%.
Take `Cc1ccsc1C(=O)N1CCC(c2nccn2Cc2ccncc2)CC1`: the cytotoxicity at 10 µM is 0.535%.
As for `CNC(=O)NCC(CO)Cc1ccccc1OC(F)(F)F` (stereo unspecified), the cytotoxicity at 10 µM was 5.97%.
For `COCc1cnc2n1CCN(C(=O)c1oc3ccccc3c1C)C2C` (stereo unspecified) the value was -104%; for `Cc1ccc(CN2C[C@@H]3CCN(Cc4ccncc4)C(=O)[C@H]3C2)s1`, 4.53%; for `CCCc1[nH]n(C)c(=N)c1-c1ccc2c(c1)OCO2`, -51.5%.
Take `c1cc(CN2CCc3ncc(CN4CCCCC4)n3CC2)cs1`: the cytotoxicity at 10 µM is -5.21%.
Consider `Cc1cnn(CC2CN(Cc3nc(-c4ccsc4)no3)CCO2)c1` (stereo unspecified), for which the cytotoxicity at 10 µM is -9.74%.
For `O=C(C[C@@H]1COC[C@H]2CN(Cc3ccncc3)C[C@@H]12)N1CCOCC1`, the cytotoxicity at 10 µM was 6.59%.
Regarding `CS(=O)(=O)CCCSCc1cc(F)cc(Br)c1`, the cytotoxicity at 10 µM worked out at 9.05%.
Under `N#CCCN(CCC#N)C(=O)c1ccc(COc2ccccc2C#N)o1` stands -16.6%; under `CC(C)c1ccc(C(=O)N2CCOCC2CC(=O)c2ccco2)cn1` (stereo unspecified), 6.93%; under `CNC(=O)c1ccc(C2CCCN(C(=O)c3sc(C)nc3C)C2)nc1` (stereo unspecified), -36.5%.
Under `CCc1cnc(N2C[C@H]3CN(Cc4ccc(OC)cc4)C(=O)[C@H]3C2)nc1` stands 11.6%.
`Cc1ncc(C)c(N2CCC(CCc3ccccc3)(C(=O)O)CC2)n1`: the cytotoxicity at 10 µM amounted to 3.49%.
`c1cnc(N2CCOCC3(CCCN(CC4CC4)C3)C2)cn1` (stereo unspecified): the cytotoxicity at 10 µM was -15.8%.
As for `CCOc1ccc(CNC(C)c2c(C)nn(C)c2C)cc1` (stereo unspecified), the cytotoxicity at 10 µM was -0.00326%.
Regarding `COc1ccccc1N1CCC(CNC(=O)CN2CSCC2=O)C1` (stereo unspecified), the cytotoxicity at 10 µM was -1.33%.
For `CCc1nnc(SCc2nonc2C)n1C1CC1` the value was 0.649%; for `O=C(Nc1cccnc1)[C@H]1C[C@H]2OCC[C@H]2N(C(=O)c2ccsc2)C1`, -1.24%.
On to `N#Cc1cccn(CCOc2ccc(Cl)cc2)c1=O`, for which the cytotoxicity at 10 µM is 18.6%.
For the compound `Cc1cnn(C2CN(Cc3nnc(-c4ccccc4Cl)o3)C2)c1`, the cytotoxicity at 10 µM is -2.76%.
In the case of `Cc1cc(C[C@@H]2CCC[C@H]2NCc2cc(F)ccc2F)on1`, the cytotoxicity at 10 µM was -5.72%.
`Cc1ccc(C(=O)CN2C(=O)c3ccccc3CS2(=O)=O)c(C)c1`: the cytotoxicity at 10 µM is 17.6%.
Turning to `Cc1noc(C)c1CN1C[C@@H](OCC(=O)N(C)C)[C@H]2OCCC[C@H]21`, the cytotoxicity at 10 µM was determined as 12.1%.
`CCCc1cc(C(=O)N2C[C@@H](C)[C@](O)(C3CCC3)C2)[nH]n1`: the cytotoxicity at 10 µM was found to be 10.1%.
For `CCC1=NC2(CCC(C(=O)Nc3ccc(C)nc3)CC2)C(=O)N1C` (stereo unspecified) the value was 8.79%; for `NC(=O)CN1CC2(CCC1=O)CCN(Cc1cc(F)ccc1Cl)CC2`, 18.6%.
As to `CCOc1ccccc1-c1noc(CN(C)Cc2cnn(C)c2)n1`, the cytotoxicity at 10 µM is -6.98%.
As for `CC(=O)N1CCC1c1cc(N2CCNC(=O)C2)nc(C)n1` (stereo unspecified), the cytotoxicity at 10 µM was -1.62%.
For the compound `c1ccc(-c2cnc(CN3CCCC3Cn3cncn3)o2)cc1` (stereo unspecified), the cytotoxicity at 10 µM was -5.82%.
As to `N#Cc1cccc(C(=O)N2CC[C@H]3[C@H]2CCN3CC2CC2)c1`, the cytotoxicity at 10 µM came out at 3.03%.
With `Cc1ccsc1CN(CCCC(F)(F)F)Cc1ccccn1`, the cytotoxicity at 10 µM came to 0.107%.
`COc1cc(F)c(C(=O)NCc2ccon2)c(F)c1`: the cytotoxicity at 10 µM stood at 2.13%.
`O=C1CNc2ncnc(NCc3cccs3)c2N1`: the cytotoxicity at 10 µM was determined as 2.99%.
For `Cc1nn2c(N3CCC(C(N)=O)CC3)cc(-c3ccccc3)nc2c1C`, the cytotoxicity at 10 µM was -2.83%.
As to `Cc1nc2ccccc2nc1CN1CCCC(Cn2cncn2)C1` (stereo unspecified), the cytotoxicity at 10 µM is -4.57%.
For `Cn1ccc(NC(=O)Cc2cccc(F)c2)n1` the value was 1.44%; for `c1cc(CNCc2ccnc(N3CCCCC3)c2)c2c(c1)OCCCO2`, 21.4%; for `Cc1nccn1Cc1nnc(C2CCCN(Cc3cccnc3)C2)n1C` (stereo unspecified), -6.15%.
For `Cc1cc(CNc2ccc3nc(C)sc3c2)no1` the value was -5.2%; for `CCc1ccc(CN(C)C(=O)C(c2ccccc2F)N(C)C)nc1` (stereo unspecified), 4.03%; for `CN(c1cccc(C#N)c1)S(=O)(=O)c1cc(C(=O)O)ccc1Cl`, -5.94%.
On to `O=C(NCCNS(=O)(=O)c1ccc2c(c1)CCCC2)c1ccoc1`, for which the cytotoxicity at 10 µM was 0.743%.
Turning to `O=C(Nc1nc(-c2ccccc2)ns1)N1CC[C@H](O)C1`, the cytotoxicity at 10 µM stood at 10.5%.
Consider `O=C(Nc1ccc(-n2ccnc2)c(F)c1)C1CCN(C(=O)C2CC2)CC1`, for which the cytotoxicity at 10 µM amounted to 1.21%.
